ChEMBL document CHEMBL2417469, “Synthesis of novel analogs of 2-pyrazoline obtained from [(7-chloroquinolin-4-yl)amino]chalcones and hydrazine as potential antitumor and antimalarial agents” (Eur J Med Chem, 2013)

Assays:
Assay type in all cases: functional
U-251 = test: Cytotoxicity against human U251 cells after 48 hrs by SRB assay; settings: U-251, 48 h
Method in brief: (§1)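 NCI 60-cell screen. Cells grew 24 h (37 °C, 5% CO2) before compound was added. Compounds were in DMSO and diluted in medium with gentamicin, then tested at five levels (100, 10, 1.0, 0.1, 0.01 µM) with 48 h continuous exposure. Adherent cells were fixed with TCA (10% final) and stained with 0.4% SRB, absorbance read at 515 nm. A time-zero plate was included. LC50 is the concentration giving 50% loss of protein relative to time zero.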

HT-29 = test: Cytotoxicity against human HT-29 cells after 48 hrs by SRB assay; settings: HT-29, 48 h
Method in brief: (§2)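 NCI 60-cell-line screen. Cells preincubated 24 h at 37 °C, 5% CO2; time-zero plates TCA-fixed. Compounds dissolved in DMSO and tested at five concentrations (100, 10, 1.0, 0.1, 0.01 µM) for 48 h continuous exposure. Adherent cells fixed with cold TCA (10% final), then SRB stained; absorbance at 515 nm. GI50, TGI and LC50 calculated from growth relative to time-zero and untreated controls.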

CAKI-1 = test: Cytotoxicity against human Caki1 cells after 48 hrs by SRB assay; settings: CAKI-1, 48 h; method in brief: as §2
NCI-H522 = test: Cytotoxicity against human NCI-H522 cells after 48 hrs by SRB assay; settings: NCI-H522, 48 h; method in brief: as §2
PC-3 = test: Cytotoxicity against human PC3 cells after 48 hrs by SRB assay; settings: PC-3, 48 h; method in brief: as §2
SK-OV-3 = test: Cytotoxicity against human SKOV3 cells after 48 hrs by SRB assay; settings: SK-OV-3, 48 h; method in brief: as §2
UACC-257 = test: Cytotoxicity against human UACC257 cells after 48 hrs by SRB assay; settings: UACC-257, 48 h; method in brief: as §1
MDA-MB-468 = test: Cytotoxicity against human MDA-MB-468 cells after 48 hrs by SRB assay; settings: MDA-MB-468, 48 h; method in brief: as §2
786-0 = test: Cytotoxicity against human 786-0 cells after 48 hrs by SRB assay; settings: 786-0, 48 h; method in brief: as §2
MOLT-4 = test: Cytotoxicity against human MOLT4 cells after 48 hrs by SRB assay; settings: MOLT-4, 48 h; method in brief: as §2
LOX IMVI = test: Cytotoxicity against human LOXIMVI cells after 48 hrs by SRB assay; method in brief: as §2
SR = test: Cytotoxicity against human SR cells after 48 hrs by SRB assay; method in brief: as §1
RXF 393 = test: Cytotoxicity against human RXF393 cells after 48 hrs by SRB assay; settings: RXF 393, 48 h; method in brief: as §2
NCI-H23 = test: Cytotoxicity against human NCI-H23 cells after 48 hrs by SRB assay; settings: NCI-H23, 48 h; method in brief: as §2
UACC-62 = test: Cytotoxicity against human UACC62 cells after 48 hrs by SRB assay; settings: UACC-62, 48 h; method in brief: as §1
A549 = test: Cytotoxicity against human A549/ATCC cells after 48 hrs by SRB assay; settings: A549, 48 h; method in brief: as §2
MDA-MB-231 = test: Cytotoxicity against human MDA-MB-231 cells after 48 hrs by SRB assay; settings: MDA-MB-231, 48 h; method in brief: as §2
SW-620 = test: Cytotoxicity against human SW620 cells after 48 hrs by SRB assay; settings: SW-620, 48 h; method in brief: as §1
HCT-15 = test: Cytotoxicity against human HCT15 cells after 48 hrs by SRB assay; settings: HCT-15, 48 h; method in brief: as §2
DU-145 = test: Cytotoxicity against human DU145 cells after 48 hrs by SRB assay; settings: DU-145, 48 h; method in brief: as §2
IGROV-1 = test: Cytotoxicity against human IGROV1 cells after 48 hrs by SRB assay; settings: IGROV-1, 48 h; method in brief: as §2
TK-10 = test: Cytotoxicity against human TK10 cells after 48 hrs by SRB assay; settings: TK-10, 48 h; method in brief: as §1
SNB-75 = test: Cytotoxicity against human SNB75 cells after 48 hrs by SRB assay; settings: SNB-75, 48 h; method in brief: as §1
BT-549 = test: Cytotoxicity against human BT549 cells after 48 hrs by SRB assay; settings: BT-549, 48 h; method in brief: as §2
HL-60(TB) = test: Cytotoxicity against human HL-60(TB) cells after 48 hrs by SRB assay; settings: HL-60, 48 h; method in brief: as §2
OVCAR-4 = test: Cytotoxicity against human OVCAR4 cells after 48 hrs by SRB assay; settings: OVCAR-4, 48 h; method in brief: as §2
COLO 205 = test: Cytotoxicity against human COLO205 cells after 48 hrs by SRB assay; settings: COLO 205, 48 h; method in brief: as §2
SF-295 = test: Cytotoxicity against human SF295 cells after 48 hrs by SRB assay; settings: SF-295, 48 h; method in brief: as §2
M14 = test: Cytotoxicity against human M14 cells after 48 hrs by SRB assay; settings: M14, 48 h; method in brief: as §2
SF-539 = test: Cytotoxicity against human SF539 cells after 48 hrs by SRB assay; settings: SF-539, 48 h; method in brief: as §2
A498 = test: Cytotoxicity against human A498 cells after 48 hrs by SRB assay; settings: A498, 48 h; method in brief: as §2
NCI/ADR-RES = test: Cytotoxicity against human NCI/ADR-RES cells after 48 hrs by SRB assay; method in brief: as §2
KM12 = test: Cytotoxicity against human KM12 cells after 48 hrs by SRB assay; settings: KM12, 48 h; method in brief: as §2
Malme-3M = test: Cytotoxicity against human MALME-3M cells after 48 hrs by SRB assay; method in brief: as §2
UO-31 = test: Cytotoxicity against human UO31 cells after 48 hrs by SRB assay; settings: UO-31, 48 h; method in brief: as §1
Hs-578T = test: Cytotoxicity against human Hs578T cells after 48 hrs by SRB assay; method in brief: as §2
[1] = read-out: LC50 (the source's name)

## O=CN1N=C(c2ccc(Nc3ccnc4cc(Cl)ccc34)cc2)CC1c1ccc(Cl)cc1 (stereo unspecified)
U-251
  GI50: 0.51 µM
U-251; [1]
  CC50: > 100 µM
HT-29
  GI50: 0.41 µM
  LC50: > 100 µM
CAKI-1
  GI50: 0.41 µM
  LC50: > 100 µM
NCI-H522
  GI50: 0.39 µM
NCI-H522; [1]
  CC50: > 100 µM
PC-3
  GI50: 0.48 µM
  LC50: > 100 µM
SK-OV-3
  GI50: 0.57 µM
  LC50 (concentration killing 50% of cells): > 100 µM
UACC-257
  GI50: > 100 µM
  LC50: > 100 µM
MDA-MB-468
  GI50: 0.32 µM
  LC50: > 100 µM
786-0
  GI50: 0.91 µM
  LC50: > 100 µM
MOLT-4
  GI50: 0.53 µM
  LC50: > 100 µM
LOX IMVI
  GI50: 0.6 µM
  LC50: > 100 µM
SR
  GI50: 0.32 µM
  LC50: > 100 µM
RXF 393
  GI50: 1.88 µM
  LC50 (concentration killing 50% of cells): > 100 µM
NCI-H23
  GI50: 2.77 µM
NCI-H23; [1]
  CC50: > 100 µM
UACC-62
  GI50: 0.57 µM
UACC-62; [1]
  CC50: > 100 µM
A549
  GI50: 0.99 µM
A549; [1]
  CC50: > 100 µM
MDA-MB-231
  GI50: 1.43 µM
  LC50 (concentration killing 50% of cells present at time zero): > 100 µM
SW-620
  GI50: 0.48 µM
  LC50: > 100 µM
HCT-15
  GI50: 0.58 µM
  LC50 (concentration killing 50% of cells relative to time zero): > 100 µM
DU-145
  GI50: 1.94 µM
  LC50 (concentration killing 50% of cells): > 100 µM
IGROV-1
  GI50: 5.01 µM
  LC50 (concentration killing 50% of cells relative to time zero): > 100 µM
TK-10
  GI50: 9.57 µM
  LC50 (concentration giving 50% cell loss vs time zero): > 100 µM
SNB-75
  GI50: 0.42 µM
  LC50 (50% net cell kill): > 100 µM
BT-549
  GI50: 4.77 µM
  LC50 (50% net cell kill vs time zero): > 100 µM
HL-60(TB)
  GI50: 0.38 µM
HL-60(TB); [1]
  CC50: > 100 µM
OVCAR-4
  GI50: 6.48 µM
  LC50: > 100 µM
COLO 205
  GI50: 2.4 µM
  LC50: > 100 µM
SF-295
  GI50: 0.27 µM
  LC50: > 100 µM
M14
  GI50: 0.62 µM
M14; [1]
  CC50: > 100 µM
SF-539
  GI50: 0.58 µM
SF-539; [1]
  CC50: > 100 µM
A498
  GI50: > 100 µM
A498; [1]
  CC50: > 100 µM
NCI/ADR-RES
  GI50: 0.36 µM
NCI/ADR-RES; [1]
  CC50: > 100 µM
KM12
  GI50: 0.54 µM
  LC50 (concentration killing 50% of cells): > 100 µM
Malme-3M
  LC50: > 100 µM
UO-31
  GI50: 1.3 µM
  LC50: > 100 µM
Hs-578T
  GI50: 3.93 µM
  LC50 (50% net cell kill): > 100 µM
